# Assay results published in ChEMBL document CHEMBL2331225, “Structure-based design, synthesis and evaluation of novel anthra[1,2-d]imidazole-6,11-dione derivatives as telomerase inhibitors and potential for cancer polypharmacology” (Eur J Med Chem, 2013).
# Active and inactive are the calls of the source. The calls are words filed in the database; no cut-off is given here.
# Columns and labels:
# [1] = Cytotoxicity against human H1299 cells assessed as cell viability at 1 uM after 48 hrs by MTT assay; assay type: functional; conditions: NCI-H1299, 48 h, read-out: Activity
# In short: (§1)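 H1299 cells at about 2 × 10³ per well were grown 24 h at 37 °C in 5% CO₂. Compounds were dissolved in DMSO just before use and diluted into complete medium. After 48 h exposure, MTT was added for 4 h at 37 °C, then lysis buffer (20% SDS, 50% DMF) for 16 h at 37 °C. Absorbance was read at 550 nm.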
# [2] = Cytotoxicity against human H1299 cells assessed as cell viability at 10 uM after 48 hrs by MTT assay; assay type: functional; conditions: NCI-H1299, 48 h, read-out: Activity; in short: as §1
# PC-3 = test: Growth inhibition of human PC3 cells after 48 hrs by SRB assay; assay type: functional, cell-based; conditions: PC-3, 48 h
# In short: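 PC-3 cells were seeded in medium with 5% FBS; after 24 h a plate was fixed with 10% TCA as T₀. Vehicle (0.1% DMSO) or compound was given for 48 h, then cells were TCA-fixed, stained with 0.4% SRB in 1% acetic acid, solubilized in 10 mM Trizma base and read at 515 nm. IC₅₀ is the concentration halving the protein increase seen in controls.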
# [3] = target: T1, Telomerase reverse transcriptase (Homo sapiens, UniProt O14746); test: Inhibition of TERT transcriptional activity in human H1299 cells assessed SEAP activity at 10 uM incubated for 24 hrs by SEAP assay; assay type: cell-based; set-up: scale not given: the % may be the effect or the level left
# T1 sequence (O14746 whole entry): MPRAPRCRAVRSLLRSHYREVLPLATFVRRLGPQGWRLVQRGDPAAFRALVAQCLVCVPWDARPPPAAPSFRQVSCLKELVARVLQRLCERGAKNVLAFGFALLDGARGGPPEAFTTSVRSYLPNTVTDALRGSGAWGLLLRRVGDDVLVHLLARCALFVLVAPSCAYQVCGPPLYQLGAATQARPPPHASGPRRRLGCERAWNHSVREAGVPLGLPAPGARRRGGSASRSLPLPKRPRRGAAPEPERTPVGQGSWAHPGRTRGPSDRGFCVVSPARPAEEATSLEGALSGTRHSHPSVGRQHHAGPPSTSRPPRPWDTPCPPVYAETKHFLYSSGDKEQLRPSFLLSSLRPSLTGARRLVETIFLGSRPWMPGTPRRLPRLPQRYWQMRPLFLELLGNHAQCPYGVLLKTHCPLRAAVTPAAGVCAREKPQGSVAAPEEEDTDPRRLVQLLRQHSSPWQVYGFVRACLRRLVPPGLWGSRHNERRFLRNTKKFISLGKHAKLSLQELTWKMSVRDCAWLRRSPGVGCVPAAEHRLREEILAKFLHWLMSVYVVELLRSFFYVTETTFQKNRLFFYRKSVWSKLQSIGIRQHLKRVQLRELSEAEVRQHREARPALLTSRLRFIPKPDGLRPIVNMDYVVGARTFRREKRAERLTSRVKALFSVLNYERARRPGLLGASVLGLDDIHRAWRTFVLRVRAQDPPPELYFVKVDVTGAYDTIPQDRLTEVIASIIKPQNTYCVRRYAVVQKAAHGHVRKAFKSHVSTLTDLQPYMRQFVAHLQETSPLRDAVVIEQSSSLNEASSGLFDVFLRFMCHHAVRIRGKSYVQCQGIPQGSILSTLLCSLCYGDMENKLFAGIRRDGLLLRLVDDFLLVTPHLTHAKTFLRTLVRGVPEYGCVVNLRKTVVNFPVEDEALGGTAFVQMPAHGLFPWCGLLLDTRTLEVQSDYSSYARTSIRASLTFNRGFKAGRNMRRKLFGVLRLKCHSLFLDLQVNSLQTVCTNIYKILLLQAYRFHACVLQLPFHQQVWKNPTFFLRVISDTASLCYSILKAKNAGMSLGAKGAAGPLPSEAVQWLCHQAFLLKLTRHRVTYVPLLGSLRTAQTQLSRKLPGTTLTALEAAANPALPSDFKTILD
# In short: (§2)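 H1299 stable clones carry the hTERT promoter (−3338 to +1 bp) upstream of SEAP, introduced by electroporation and selected with G418. About 2 × 10³ cells per well were grown 24 h at 37 °C, given fresh medium, then drug for 24 h. Collected media were heated at 65 °C for 10 min, mixed with equal SEAP buffer (2 M diethanolamine, 1 mM MgCl₂, 20 mM L-homoarginine) and p-nitrophenyl phosphate at 12 mM final.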
# [4] = Cytotoxicity against human H1299 cells assessed as cell viability at 100 uM after 48 hrs by MTT assay; assay type: functional; conditions: NCI-H1299, 48 h, read-out: Activity; in short: as §1
# [5] = target: T1, Telomerase reverse transcriptase; test: Inhibition of TERT transcriptional activity in human H1299 cells assessed SEAP activity at 100 uM incubated for 24 hrs by SEAP assay; assay type: cell-based; set-up: scale not given: the % may be the effect or the level left; in short: as §2
# [6] = target: T1, Telomerase reverse transcriptase; test: Inhibition of TERT transcriptional activity in human H1299 cells assessed SEAP activity at 1 uM incubated for 24 hrs by SEAP assay; assay type: cell-based; set-up: scale not given: the % may be the effect or the level left; in short: as §2
# [7] = target: T1, Telomerase reverse transcriptase; test: Inhibition of TERT activity in human H1299 cells homogenates incubated for 5 mins at 100 uM by TRAP assay; assay type: cell-free
# In short: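 Telomerase-active extracts were prepared from H1299 cells, and lysate protein was measured against BSA standards. Compounds were tested in the TRAP assay, with RNase A-treated extracts as negative controls.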
IC50 (PC-3) [µM],Activity [3] [%],Activity [5] [%],Activity [6] [%],TERT inhibition (active/not active) [7],Compound,viability at 1 µM [1] [%],viability at 10 µM [2] [%],viability at 100 µM [4] [%]
8.8,45,0,84,inactive,CN(C)Cc1nc2ccc3c(c2[nH]1)C(=O)c1ccccc1C3=O,99,64,0
6.7,77,5,115,inactive,O=C1c2ccccc2C(=O)c2c1ccc1nc(CN3CCSCC3)[nH]c21,92,77,1
7.5,39,0,97,inactive,CCN(C)Cc1nc2ccc3c(c2[nH]1)C(=O)c1ccccc1C3=O,99,65,0
7.6,8,2,52,inactive,O=C1c2ccccc2C(=O)c2c1ccc1nc(CNCc3ccc(C(F)(F)F)cc3)[nH]c21,74,11,0
> 30,81,0,87,inactive,O=C1c2ccccc2C(=O)c2c1ccc1nc(CNCc3ccccc3C(F)(F)F)[nH]c21,99,96,6
12.4,97,26,102,inactive,O=C1c2ccccc2C(=O)c2c1ccc1nc(CN3CCOCC3)[nH]c21,90,71,13
12.1,86,12,106,inactive,O=C1c2ccccc2C(=O)c2c1ccc1nc(CN3CCSC3)[nH]c21,89,76,5
6.7,1,0,77,inactive,CC(C)N(C)Cc1nc2ccc3c(c2[nH]1)C(=O)c1ccccc1C3=O,96,23,0
10.5,66,4,107,inactive,O=C1c2ccccc2C(=O)c2c1ccc1nc(CN3CCCCCC3)[nH]c21,104,85,0
17.3,7,0,74,inactive,CN1CCN(CCc2nc3ccc4c(c3[nH]2)C(=O)c2ccccc2C4=O)CC1,87,32,0
> 30,77,12,102,inactive,CN(Cc1nc2ccc3c(c2[nH]1)C(=O)c1ccccc1C3=O)Cc1c2ccccc2cc2ccccc12,98,84,42
16.7,78,0,103,inactive,O=C1c2ccccc2C(=O)c2c1ccc1nc(CN3CCN(c4ccccc4F)CC3)[nH]c21,88,77,15
17.1,34,0,96,inactive,CCCN(C)Cc1nc2ccc3c(c2[nH]1)C(=O)c1ccccc1C3=O,93,80,0
6.4,0,0,86,inactive,O=C1c2ccccc2C(=O)c2c1ccc1nc(CN(Cc3ccccn3)Cc3ccccn3)[nH]c21,101,13,0
> 30,13,0,87,inactive,O=C(CCCl)Nc1ccc2c(c1NC(=O)CCCl)C(=O)c1ccccc1C2=O,94,34,6
> 30,63,1,88,inactive,O=C1c2ccccc2C(=O)c2c1ccc1nc(CCN3CCN(c4ccccn4)CC3)[nH]c21,98,93,57
27.9,92,19,111,inactive,O=C1c2ccccc2C(=O)c2c1ccc1nc(CN3CCN(c4ncccn4)CC3)[nH]c21,85,74,28
18.7,78,0,105,inactive,COc1cccc(CN(C)Cc2nc3ccc4c(c3[nH]2)C(=O)c2ccccc2C4=O)c1,97,98,9
21.6,96,14,97,inactive,O=C1c2ccccc2C(=O)c2c1ccc1nc(CN3CCC4(CC3)OCCO4)[nH]c21,103,79,15
21,69,7,90,inactive,CN(Cc1nc2ccc3c(c2[nH]1)C(=O)c1ccccc1C3=O)CC1OCCO1,104,90,28
> 30,89,4,87,inactive,O=C1c2ccccc2C(=O)c2c1ccc1nc(CNCc3cccc(C(F)(F)F)c3)[nH]c21,114,110,32
5.1,0,3,69,inactive,O=C1c2ccccc2C(=O)c2c1ccc1nc(CCl)[nH]c21,82,0,0
22.5,75,1,75,inactive,O=C1c2ccccc2C(=O)c2c1ccc1nc(CNCc3ccc4c(c3)OCO4)[nH]c21,109,103,14
12.8,17,0,87,inactive,C=CCN1CCN(Cc2nc3ccc4c(c3[nH]2)C(=O)c2ccccc2C4=O)CC1,86,45,0
> 30,11,0,98,inactive,O=C1c2ccccc2C(=O)c2c1ccc1nc(CN3CCN(Cc4ccccc4)CC3)[nH]c21,93,51,13
–,–,18,99,inactive,Nc1ccc2c(c1N)C(=O)c1ccccc1C2=O,105,95,39

Compound,IC50 (PC-3) [µM],Activity [3] [%],Activity [5] [%],Activity [6] [%],TERT inhibition (active/not active) [7],viability at 1 µM [1] [%],viability at 10 µM [2] [%],viability at 100 µM [4] [%]
O=C1c2ccccc2C(=O)c2c1ccc1nc(CCCl)[nH]c21,5.2,83,8,95,inactive,91,86,40
N#Cc1ccccc1N1CCN(Cc2nc3ccc4c(c3[nH]2)C(=O)c2ccccc2C4=O)CC1,29,57,6,106,inactive,78,62,22
